Screens from PubChem BioAssay.
ZTA DNA inh: ZTA (EBV) inhibition in EBNA-1 counter-screen; P03206; ZTA-DNA binding, fluorescence polarization; inhibition, % at 11 µM; 0.15% of 320,000 active; in the data active means inhibition above about 33%
Target sequence (P03206 whole entry, looked up): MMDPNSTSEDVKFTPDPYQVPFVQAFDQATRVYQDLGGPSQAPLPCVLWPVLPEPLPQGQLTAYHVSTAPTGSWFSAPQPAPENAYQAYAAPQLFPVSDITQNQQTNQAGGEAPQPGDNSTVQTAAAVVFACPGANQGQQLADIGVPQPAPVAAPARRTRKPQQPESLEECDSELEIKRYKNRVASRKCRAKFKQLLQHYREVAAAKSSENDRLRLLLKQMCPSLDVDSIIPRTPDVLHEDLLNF
core dimer inh: inhibitors of HCV core protein dimerization, primary screen, biochemical, TR-FRET, high-throughput; TR-FRET GST/Flag-core106 dimerization, 1536-well; inhibition, % at 5 µM; 0.33% of 300,000 active; AID 1899, 2009;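 active means inhibition above the mean of all tested compounds plus 3 SD, set per screening campaign, cut at about 45% in these data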
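Material: Tagged HCV core106 pair (GST and Flag) | Amount: GST-core106 13.5 nM, Flag-core106 17 nM | Medium: KF-containing HEPES buffer, pH 7.45, DTT, CHAPS, BSA | Reagent: Eu donor and XL665 acceptor anti-tag antibodies | Schedule: 4 h at 22.5 °C | Technique: Time-resolved FRET, ex 340 nm, em 617 and 671 nm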
EBNA-1 inhibitor: EBNA-1 DNA-binding inhibitors, primary screen, biochemical, fluorescence polarization; 0.34% of 300,000 active; inhibition, % at 14.8 µM; AID 1950, 2009; in the data active means inhibition above about 28%
PP5 inh: PP5 phosphatase inhibitors, primary screen, biochemical, fluorescence. 0.18% of 320,000 active. purified PP5c, OMFP substrate fluorescence. Serine/threonine-protein phosphatase 5 (Homo sapiens), P53041. inhibition, % at 6.7 µM;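 active means inhibition above the campaign's mean inhibition across all tested compounds plus 3 SD, cut at about 9.5% in these data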;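 further: 0% = DMSO only and 100% = 100 µM cantharidin control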
PP1 inh: PP1-alpha phosphatase inhibitors, primary screen, counter-screen for PP5 inhibitor project, biochemical, fluorescence, OMFP substrate, single point; Serine/threonine-protein phosphatase PP1-alpha catalytic subunit (Homo sapiens), P62136; purified PP1alpha; inhibition, % at 6.7 µM; 0.9% of 320,000 active;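 active means inhibition above the mean inhibition of all tested compounds plus 3 SD, computed separately for each screening campaign, cut at about 15% in these data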
Target sequence (P62136 whole entry, looked up): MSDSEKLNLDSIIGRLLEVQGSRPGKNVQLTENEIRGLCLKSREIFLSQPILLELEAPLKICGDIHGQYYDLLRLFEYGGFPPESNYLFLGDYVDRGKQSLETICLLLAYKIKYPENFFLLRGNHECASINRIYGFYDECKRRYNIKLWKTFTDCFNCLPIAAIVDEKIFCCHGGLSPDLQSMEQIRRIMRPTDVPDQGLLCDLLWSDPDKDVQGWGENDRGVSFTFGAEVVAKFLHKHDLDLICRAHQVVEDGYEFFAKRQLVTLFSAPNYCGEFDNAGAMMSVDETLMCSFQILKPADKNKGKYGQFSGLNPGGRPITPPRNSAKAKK
PP1 confirm: PP1 phosphatase inhibitors, confirmation, biochemical, fluorescence, OMFP substrate, triplicate | inhibition, % at 6.7 µM | shares compounds with PP1 inh | 52% of 1,900 active | purified PP1alpha;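 active means mean PP1 inhibition above a set limit taken from the earlier primary screen, cut at about 15% in these data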
PP5 counter: PP5 phosphatase inhibition by PP1 hits, confirmation, counter-screen for PP1 inhibitor project, biochemical, fluorescence, triplicate; inhibition, % at 6.7 µM; purified PP5c, OMFP fluorescence; shares compounds with PP1 inh; 4% of 1,900 active;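 active means mean PP5 inhibition over triplicate wells above about 9.5% taken from the earlier PP1 screen, limit read from the data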
* hit, by the source's call; . = not tested or not shown. Compounds with a hit are over-represented: about 1.7% of the library has one in this group of screens.

SMILES	ZTA DNA inh	core dimer inh	EBNA-1 inhibitor	PP5 inh	PP1 inh	PP1 confirm	PP5 counter
O=S(=O)(NCc1ccco1)c1ccccc1Br	16	8	6	-2	-3	.	.
CC(C)c1ccc(/C=C2\SC(=O)N(CC(=O)NC3C=CS(=O)(=O)C3)C2=O)cc1 (stereo not given)	2	10	-1	2	28*	33*	-3
COc1cccc(/C=N/Nc2nc(Nc3ccccc3)nc(-n3nc(C)cc3C)n2)c1O	10	40	-6	11*	35*	36*	3
COc1cc(S(=O)(=O)Nc2ccccc2C(=O)N2CCCCC2)ccc1NC(C)=O	10	.	.	-3	-4	.	.
Cc1nc(SC(C)C(=O)Nc2cccc(C(F)(F)F)c2)c2c(C)c(C(=O)O)sc2n1 (stereo not given)	23	10	2	-1	45*	15*	-5
Cc1ccc(NC(=O)C2CC(=O)Nc3ncnn32)c(C)c1 (stereo not given)	-8	-2	-4	-2	2	.	.
CCc1ccccc1NC(=O)c1cc(S(=O)(=O)N2CCc3ccccc32)cn1C	10	16	-7	2	3	.	.
CN(C)C(CNC(=O)c1cccc(C(F)(F)F)c1)c1ccco1 (stereo not given)	-14	3	-13	3	1	.	.
Cc1cc(-c2nnc3n2N=C(c2ccc(-c4ccccc4)cc2)CS3)n[nH]1	19	33	13	0	34*	23*	-1
CC(C)(C)c1ccc(NC(=O)COc2ccc(-n3ccnc3)cc2)cc1	0	32	-6	2	18*	4	-1
COc1ccc(N2CCN(C(=O)CSc3nc4nc(C)cc(C)n4n3)CC2)cc1	-4	.	.	-3	0	.	.
COc1ccc(/C=C2/C(=O)N(c3nc4ccccc4s3)N=C2CSc2ccc(Cl)cc2)cc1	18	-16	9	-1	31*	9	0
CS(=O)(=O)c1ccc(-c2nnc(NC(=O)c3ccc(S(=O)(=O)N4CCCC4)cc3)o2)cc1	14	1	8	0	3	.	.
O=C1c2cccc3cccc(c23)C(=O)N1CC1CCN(CC(O)COc2ccc3ccccc3c2)CC1 (stereo not given)	-1	-3	10	0	34*	0	1
CSc1ccc(S(=O)(=O)N2CCC(C(=O)Nc3ccc(C(N)=O)cc3)CC2)cc1	19	-4	11	2	0	.	.
CC(=O)Nc1ccc(OC(=O)c2ccco2)cc1	13	-6	12	2	19*	-5	-6
Cc1ccc2c(nc3s/c(=C\c4ccc(-c5ccccc5C(=O)O)o4)c(=O)n32)c1C	8	12	0	2	-4	.	.
COc1cnc(-c2ccccn2)nc1Oc1cccc(Cl)c1	-3	-8	8	6	53*	46*	-1
Cc1ccsc1/C=C/c1ccc2cccc(O)c2n1	3	-3	6	5	21*	19*	0
Cc1cc(C)c(OCC(=O)NCC2CCCO2)c(C)c1 (stereo not given)	4	4	0	3	42*	-1	-2
COc1ccc(CNC(=S)Nc2cc(OC)ccc2OC)cc1	-5	-4	-7	2	63*	-3	-5
CC1CCCC(NC(=O)CCS(=O)(=O)c2cc3c(cc2Cl)NC(=O)CO3)C1C (stereo not given)	5	0	-5	0	0	.	.
O=C(Nc1cccnc1)c1ccc(Cl)c(S(=O)(=O)N2CCCC2)c1	15	-1	-2	2	38*	-4	-8
O=C1N/C(=C/c2ccc(N3CCCC3)cc2)C(=O)N1c1ccccc1	-14	17	-17	4	23*	11	-3
COc1ccc(-c2nnc(NC(=O)c3ccc(S(=O)(=O)N4CCCc5ccccc54)cc3)o2)cc1	13	16	11	0	29*	40*	4
SMILES	ZTA DNA inh	core dimer inh	EBNA-1 inhibitor	PP5 inh	PP1 inh	PP1 confirm	PP5 counter
COc1ccc(NC(=O)C2C3CCC(O3)C2C(=O)O)c(C)c1 (stereo not given)	1	5	-2	65*	62*	12	27*
COc1cccc(/C=N/Nc2ncnc3scc(-c4ccccc4)c23)c1O	1	3	-2	4	26*	32*	6
CCCCN1CC(O)=C(c2nc(-c3ccc(Br)cc3)cs2)C1=N	6	4	-3	-2	7	.	.
Cc1ccc(S(=O)(=O)NCc2ccc(C(=O)N3CCN(c4ccc([N+](=O)[O-])cc4)CC3)cc2)cc1	11	9	5	4	8	.	.
O=C1C=C(O)c2c(O)cc(O)c(O)c2C1=O	12	-56	7	4	57*	37*	-7
Clc1ccc(N=c2ssnc2Cl)cc1	5	-1	0	0	19*	1	-1
COc1cc(/C=C2\SC(=Nc3ccccc3OC)NC2=O)ccc1O	-7	-8	-2	2	6	.	.
O=C(OCCc1cc2ccccc2c(=O)o1)c1ccco1	10	.	.	-4	-2	.	.
CN(C)/C=C/C(=O)c1ccc(Br)cc1	-8	2	-2	0	3	.	.
CCOC(=O)CN1C(=O)N[C@@H](CCc2ccccc2)[C@H](C(C)=O)[C@H]1C	-23	-16	-3	2	1	.	.
O=C(NCCCN1CCOCC1)c1ccc2c(c1)N(Cc1ccccc1F)C(=O)c1ccccc1S2=O (stereo not given)	9	10	2	1	-6	.	.
CCCCCCNC(=O)c1cc(S(=O)(=O)N2CCc3ccccc32)ccc1F	-10	0	4	1	2	.	.
COC(=O)Cn1c(=NC(=O)c2nc3ccccc3s2)sc2cc(S(C)(=O)=O)ccc21	5	7	-1	-1	0	.	.
COc1cc(OC)c(NC(=O)Cc2cccs2)cc1Cl	7	7	-1	-1	-2	.	.
CN1CCC(Oc2ccccc2Sc2ccccc2)CC1	5	-3	0	3	1	.	.
COc1ccc(-c2ccc3c(N)c(C(=O)c4cccc(OC)c4)sc3n2)cc1	-4	16	17	7	30*	26*	-3
